# High-throughput results deposited in PubChem by Broad Institute.
# T cruzi growth: blocks T. cruzi growth in NIH3T3 culture; T. cruzi beta-gal in NIH3T3, GalScreen luminescence, 90 h; AID 624255; hit rate 5.9% among 77,000; inhibition, % at 8.34 µM;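 active = mean inhibition above about 93%, with at least 55% of replicates each passing it, limit read from the data, passing the limit was not always enough; inconclusive = only one of those two conditions holds; inactive = neither condition holds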
# Pf Dd2 inh: P. falciparum Dd2 growth inhibition | SYBR Green, 72 h; active compounds read low | activity change, % at 10 µM | hit rate 2.3% among 94,000 | AID 1159554; in the data active = activity change below about -80%; inconclusive = no clear call, values can overlap the other calls
# IDH1 R132H inh: inhibitors of human IDH1 R132H | O75874 | IDH1 R132H reductase, diaphorase/resazurin fluorescence, 60 min | inhibition, % at 10 µM | hit rate 0.18% among 70,000; in the data active = inhibition above about 34%; inconclusive = no clear call, values can overlap the other calls; inactive = below about 11%
# Target sequence (O75874 whole entry R132H): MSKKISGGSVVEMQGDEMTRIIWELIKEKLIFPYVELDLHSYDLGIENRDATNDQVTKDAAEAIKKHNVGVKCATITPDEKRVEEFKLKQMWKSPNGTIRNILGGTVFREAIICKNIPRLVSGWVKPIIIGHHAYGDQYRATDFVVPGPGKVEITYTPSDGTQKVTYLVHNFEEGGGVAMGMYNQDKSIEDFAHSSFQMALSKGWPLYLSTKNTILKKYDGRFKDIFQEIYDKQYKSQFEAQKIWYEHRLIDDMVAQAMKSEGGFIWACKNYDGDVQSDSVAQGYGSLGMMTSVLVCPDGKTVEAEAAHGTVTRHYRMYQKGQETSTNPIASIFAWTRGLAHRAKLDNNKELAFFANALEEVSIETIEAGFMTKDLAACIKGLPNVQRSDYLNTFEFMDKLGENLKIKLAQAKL
# KDM4C inh: inhibitors of human demethylase GASC-1 KDM4C; Q9H3R0; GST-KDM4C 2-372, H3K9me3 peptide, LANCE TR-FRET; inhibition, % at 12.5 µM; hit rate 0.15% among 96,000; AID 720574;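 active = mean replicate inhibition above about 25%, with at least 55% of replicates also reaching it, limit read from the data, passing the limit was not always enough; inconclusive = only one of those two conditions met; inactive = neither condition met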
#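 System: N-terminal GST-fused human GASC-1 (KDM4C) fragment, residues 2-372 / Amount: 10 nM GST-KDM4C in enzyme reaction / Also added: H3K9me3 peptide with Fe(II)/2OG / Times: 30 min demethylation and 1 h detection at room temperature / Signal: LANCE TR-FRET / Read-out basis: Fall in 671/618 emission ratio as inhibition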
# Numbers stand for hits; 0 = inactive; ? = inconclusive; - = not tested or not shown; ! = not confirmed by another sample. Shown are actives, neighbours in structure and some others; about 5.8% of the full set was active somewhere.
SMILES,T cruzi growth,Pf Dd2 inh,IDH1 R132H inh,KDM4C inh
C[C@H]1CN([C@@H](C)CO)S(=O)(=O)c2ccc(C#Cc3cccc(F)c3)cc2O[C@@H]1CN(C)C,0,0,71.4,55.2
C[C@H]1CN([C@@H](C)CO)C(=O)c2cc(-c3ccccc3)cnc2O[C@H]1CN(C)Cc1ccc(C(=O)O)cc1,0,0,0,0
C[C@@H]1CN([C@H](C)CO)C(=O)c2cc(NC(=O)Nc3ccc(C(F)(F)F)cc3)ccc2O[C@H]1CN(C)C(=O)Nc1cccc2ccccc12,0,-95,0,0
Cc1noc(C)c1S(=O)(=O)Nc1ccc2c(c1)CC(=O)N([C@H](C)CO)C[C@@H](C)[C@@H](CN(C)Cc1ccc(C(=O)Nc3ccccc3N)cc1)O2,-,-89,0,0
CC(C)NC(=O)Nc1cccc2c1O[C@H](CN(C)Cc1ccc(Oc3ccccc3)cc1)[C@H](C)CN([C@@H](C)CO)C2=O,0,0,0,0
COc1ccc(S(=O)(=O)N2CCC3(CC2)CN(Cc2ccncc2)[C@@H](CO)c2[nH]c4cc(OC)ccc4c23)cc1,-,-87,-,0
CCc1csc(N2[C@H](CO)[C@@H](c3ccc(-c4cccc(F)c4)cc3)[C@@H]2C#N)n1,0,0,-,0
O=C(C[C@@H]1C=C[C@@H](NC(=O)C2CCC2)[C@H](CO)O1)NC1CCC1,-,-87.1,0,0
C[C@H]1CN([C@@H](C)CO)C(=O)Cc2cc(NC(=O)Cc3ccccc3)ccc2O[C@@H]1CN(C)Cc1ccc(C(=O)Nc2ccccc2N)cc1,-,-88.2,-,0
CN(C)CC(=O)N[C@H]1C=C[C@H](CC(=O)NCCN2CCCCC2)O[C@H]1CO,0,0,0,0
CCCNC(=O)C[C@@H]1C[C@H]2c3cc(NC(=O)CC4CC4)ccc3O[C@H]2[C@H](CO)O1,0,0,?,41.1
CCCN1[C@H](CO)[C@H](c2ccc(C3=CCCC3)cc2)[C@H]1CN(C(C)=O)C1CCCC1,-,-95,-,0
Cc1ccc(S(=O)(=O)N(C)C[C@H]2OCCCC[C@H](C)Oc3ccc(NS(=O)(=O)c4ccccc4)cc3C(=O)N([C@H](C)CO)C[C@H]2C)cc1,?,0,-,0
CO[C@@H]1CN(C)C(=O)c2ccc(NC(=O)c3nc4ccccc4s3)cc2OC[C@H](C)N(Cc2ccncc2)C[C@@H]1C,-,-95.9,0,0
COc1ccc(S(=O)(=O)N2CC3(CN(C(=O)CN(C)C)[C@H](CO)c4c3c3ccc(OC)cc3n4C)C2)cc1,-,-84.1,-,0
C[C@H](CO)N1C[C@H](C)[C@H](CN(C)S(=O)(=O)c2cccs2)OCCCC[C@H](C)Oc2ccc(NC(=O)Nc3ccc(F)cc3)cc2C1=O,0,0,0,0
C[C@@H]1CN([C@H](C)CO)C(=O)c2cc(NC(=O)NC3CCCCC3)ccc2O[C@@H](C)CCCCO[C@@H]1CN(C)S(=O)(=O)c1cccs1,0,-84,0,0
COc1ccc2c3c(n(C)c2c1)[C@H](CO)N(C(=O)C1CC1)CC31CCN(C(=O)Nc2cccc(F)c2)CC1,-,-81.9,-,0
CC(=O)N1[C@@H]2c3ccc(/C=C/c4ccccc4)c(=O)n3C[C@H]1[C@H](CO)[C@H]2C(=O)N1CCOCC1,-,0,-,0
COCC#Cc1ccc2c(c1)O[C@H](CN(C)CC1CCOCC1)[C@H](C)CN([C@@H](C)CO)S2(=O)=O,0,0,-,0
CN1c2ccc(-c3ccccc3F)cc2[C@@H]2[C@@H](CCN2C(=O)NC2CCCCC2)[C@H]1CO,-,0,-,0
O=C(C1CCCC1)N1CC2(C1)[C@@H](c1ccccc1)[C@@H](CO)N2CC1CCCC1,-,0,-,0
O=C(Nc1ccc(C(F)(F)F)cc1)N1C[C@@H]2N[C@H](C1)C2c1ccc(-c2cccc(F)c2)cc1 (stereo partly specified),-,-83!,-,0
CO[C@@H]1CN(C)C(=O)c2cc(NC(=O)c3cccc(F)c3)ccc2OC[C@H](C)N(C(C)=O)C[C@H]1C,0,-,97.6,64.5
COCC(=O)N(C[C@@H]1N[C@@H](CO)[C@H]1c1ccc(-c2ccccc2)cc1)C(C)C,0,0,-,0
SMILES,T cruzi growth,Pf Dd2 inh,IDH1 R132H inh,KDM4C inh
C[C@@H]1CN([C@H](C)CO)C(=O)c2ccccc2-c2ccccc2CO[C@@H]1CN(C)Cc1ccc(C(F)(F)F)cc1,-,-87,-,0
C[C@H](CO)N1C[C@H](C)[C@@H](CN(C)CC2CC2)Oc2ccc(NC(=O)Nc3ccc4c(c3)OCO4)cc2CC1=O,0,-82.9,0,0
C[C@@H](NC(=O)C[C@H]1C=C[C@@H](NC(=O)C2CC2)[C@@H](CO)O1)c1ccccc1,-,0,0,0
C[C@@H]1CCCCO[C@H](CN(C)C(=O)Nc2ccc3c(c2)OCO3)[C@H](C)CN([C@@H](C)CO)C(=O)c2cc(NC(=O)NC3CCCCC3)ccc2O1,0,0,-,0
C[C@H]1CCCCO[C@H](CN(C)C(=O)Nc2ccc(F)cc2)[C@@H](C)CN([C@@H](C)CO)C(=O)c2cc(NC(=O)Nc3ccc(C(F)(F)F)cc3)ccc2O1,0,0,-,0
COc1ccc2c3c(n(C)c2c1)[C@H](CO)N(C(=O)C1CCC1)CC31CCN(C(=O)CN(C)C)CC1,-,-81.5,-,0
CCNC(=O)C[C@H]1CC[C@H]2[C@@H](COc3ccc(NC(=O)C4CCOCC4)cc3C(=O)N2C)O1,0,0,-,0
C[C@@H]1CN([C@H](C)CO)C(=O)c2c(c3ccccc3n2C)-c2ccccc2CO[C@@H]1CN(C)C(=O)Nc1cccc(C(F)(F)F)c1,-,-84,-,0
C[C@@H]1CN([C@@H](C)CO)C(=O)Cc2cc(NC(=O)NC3CCCCC3)ccc2O[C@H]1CN(C)C(=O)Nc1ccc(F)cc1,-,0,0,0
CNC(=O)C[C@@H]1CC[C@H]2[C@@H](COc3ccc(NC(=O)Nc4ccc(Cl)cc4)cc3C(=O)N2C)O1,0,0,-,0
C[C@@H]1CN([C@H](C)CO)C(=O)Cc2cc(NC(=O)Nc3ccc(C(F)(F)F)cc3)ccc2O[C@H]1CN(C)C(=O)Nc1cccc2ccccc12,0,-85,0,0
C[C@H](CO)N1C[C@H](C)[C@H](CN(C)S(=O)(=O)c2ccc([N+](=O)[O-])cc2)OCc2ccccc2-c2c(n(C)c3ccccc23)C1=O,-,-92,-,0
CN(C)C(=O)c1ccc(-c2ccc3c(c2)[C@@H]2[C@@H](CCN2C(=O)C2CCCC2)[C@H](CO)N3C)cc1,-,0,-,0
C[C@@H]1CN([C@H](C)CO)S(=O)(=O)c2ccc(-c3ccccc3)cc2O[C@H]1CN(C)Cc1ccccc1,0,0,0,0
CC(C)NC(=O)N[C@H]1C=C[C@H](CC(=O)O)O[C@@H]1CO,0,0,0,0
COc1ccc2c3c([nH]c2c1)[C@H](CO)N(S(=O)(=O)c1ccc(C)cc1)CC31CN(Cc2ccccc2)C1,-,-87,-,0
C[C@@H]1CN([C@@H](C)CO)C(=O)Cc2cc(N(C)C)ccc2O[C@@H]1CN(C)Cc1ccc(Cl)c(Cl)c1,0,0,0,-
COc1ccc(C#Cc2ccc([C@@H]3[C@H]4CN(Cc5ccccc5F)CCCCN4[C@H]3CO)cc2)cc1,0,0,-,0
c1cncc(-c2ccc(C3[C@@H]4CN(Cc5nccs5)C[C@H]3N4)cc2)c1 (stereo partly specified),-,-88!,-,0
CCCC#Cc1ccc([C@H]2[C@H]3CN(CC4CCOCC4)CCCCN3[C@H]2CO)cc1,0,0,-,0
